Reference: ChEMBL document CHEMBL1671644, “Inhibition of human immunodeficiency virus type 1 infection by the candidate microbicide dapivirine, a nonnucleoside reverse transcriptase inhibitor” (Antimicrob Agents Chemother, 2009)

Experiments:
Format in all cases: functional
[1] = tested on: Human immunodeficiency virus 1; test: Antiviral activity against HIV-1 subtype CRF02_AG V022825 infected in human MT4 cells assessed as inhibition of viral replication relative to HIV-1 3B
Outline: (§1)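 MT-4 cells (3 x 10^4/well) infected with site-directed mutants or recombinant clinical isolates (200 TCID50/well) with drug, cultured 3 to 5 days. Viability read by MTT colorimetric antivirogram assay. IC50 by nonlinear regression; fold change = IC50 for the test isolate / IC50 for wild-type HIV-1 IIIB tested in parallel (mean or median).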

[2] = Selectivity index, ratio of CC50 for human PM1 cells to IC50 for HIV-1 Bal
Outline: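 Selectivity index is CC50/IC50, using values determined in the same time period. CC50 was measured by MTT for TZM-bl and PM-1 cells and by trypan blue exclusion after 14 days for macrophages. Both were fitted by nonlinear regression.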

[3] = tested on: Human immunodeficiency virus 1; test: Antiviral activity against HIV-1 Bal infected in 24 hrs 10 nM compound pretreated human ectocervical explant tissue assessed as prolonged inhibition of viral infection post compound removal
Outline: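 Ectocervical explants were exposed to drug (0.01–10 µM) for 2 or 24 h at 37°C and washed. They received HIV-1BaL (2 h) on day 0, 2, 4 or 6 after drug removal, with no drug present. Read-outs at 10 days post-exposure: explant p24 ELISA, tissue proviral DNA by qPCR, and p24 in migratory cell–PM-1 cocultures. Three donors (2 h) or two donors (24 h), triplicate.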

[4] = tested on: Human immunodeficiency virus 1; test: Antiviral activity against HIV-1 subtype B V022813 infected in human MT4 cells assessed as inhibition of viral replication relative to HIV-1 3B; outline: as §1
[5] = tested on: Human immunodeficiency virus 1; test: Antiviral activity against HIV-1 subtype H V022828 harboring NNRTI K101Q and V179I mutant infected in human MT4 cells assessed as inhibition of viral replication relative to HIV-1 3B; outline: as §1
[6] = tested on: Human immunodeficiency virus 1; test: Antiviral activity against HIV-1 subtype B V022810 harboring NNRTI A98S andK101R mutant infected in human MT4 cells assessed as inhibition of viral replication relative to HIV-1 3B; outline: as §1

Cc1cc(C)c(Nc2ccnc(Nc3ccc(C#N)cc3)n2)c(C)c1 [DAPIVIRINE]
Ratio IC50 [1]: 0.8
Selectivity Index [2]: 1833
inhibition (INH) [3]: 90%
Ratio IC50 [4]: 0.7
Ratio IC50 [5]: 1.5
Ratio IC50 [6]: 1.6
